Screens as filed in PubChem.
A selection: hits, their analogues and other compounds. The true share with any hit is near 3.7%.
KCNK3 block: human KCNK3 channel inhibition, primary screen. O14649. CHO-KCNK3 thallium flux, FluxOR fluorescence; active compounds read low. B-score at 10 µM. 340,000 tested, 0.84% active;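 active = B-score under library mean minus 4 SD, starting fluorescence ratio at most library mean plus 5 SD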;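 note: more negative B-score means stronger inhibition of thallium flux through KCNK3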
KCNQ1 pot: potentiates or activates the human KCNQ1 potassium channel | CHO-K1 KCNQ1, thallium flux FluxOR fluorescence; active compounds read high | AID 2648 | P51787 | 310,000 tested, 0.35% active | B-score at 10 µM;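 active = fluorescence ratio B-score, a plate-corrected score, at least three library SD, with initial intensity B-score within 5 SD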
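Test system: CHO-K1 cells stably expressing KCNQ1 / Medium: assay buffer / Also added: depolarizing K+/Tl+ stimulus, K2SO4 and Tl2SO4 each 12.5 mM in 5x stock / Incubation: 90 min dye loading and 20 min compound exposure, both at room temperature / Signal: thallium influx via FluxOR fluorescence, kinetic imaging / Evaluation: B score of baseline-normalized fluorescence ratio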
hERG protect: shields human hERG channel from block by proarrhythmic agents; 310,000 tested, 0.51% active; CHO-hERG, FluxOR thallium flux, dofetilide IC70 present; activation (rescue from dofetilide block), less the hit threshold, % at 10 µM;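 active = activation above the mean of controls blocked by dofetilide plus 5 SD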;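 note: thallium influx through hERG after potassium depolarization seen as dye fluorescence rise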
KCNK9 block: blocks the human KCNK9 two-pore domain potassium channel; Q9NPC2; HEK293 KCNK9, FluxOR thallium flux fluorescence; active compounds read low; B-score at 10 µM; 310,000 tested, 1.2% active; AID 488922;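 active = ratio B-score over 3 SD below the library mean, with starting fluorescence within 5 SD of its mean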;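 note: negative B-score means less thallium flux so channel inhibition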
KCNQ1 block: human KCNQ1 channel inhibition; AID 2642; B-score at 10 µM; P51787; CHO-K1 KCNQ1, FluxOR thallium flux fluorescence; active compounds read high; 310,000 tested, 1.3% active;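 active = compounds whose thallium flux B-score, printed positive for inhibition, exceeds three library SD while starting fluorescence stays within three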;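 note: channel opened by potassium depolarization with thallium stimulus after 20 min compound exposure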
Kir21 inh: inhibitors of mouse Kir2.1 inward-rectifier potassium channel. B-score at 10 µM. 310,000 tested, 0.85% active. P35561. HEK293-Kir2.1, FluxOR thallium flux fluorescence; active compounds read low;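 active = fluorescence ratio B-score at or below minus 3 SD of library scores, with starting-brightness B-score within 2 SD, cut at about -4.2 in these data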;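 note: channel flux triggered by added potassium and thallium sulfate stimulus; B-score of peak minus minimum fluorescence over baseline after thallium stimulus; more negative B-score means stronger Kir2.1 block with less thallium influx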
Active calls of the source: *; i = inactive; · = no result shown.

SMILES | KCNK3 block | KCNQ1 pot | hERG protect | KCNK9 block | KCNQ1 block | Kir21 inh
N#CC1=C(N)Oc2ccc3ccccc3c2C1c1cccnc1 (stereo not drawn) | i | i | 4.9* | i | i | 1.53
CCN(CC)S(=O)(=O)c1cccc(NC(=O)CCNC(=O)NC23CC4CC(CC(C4)C2)C3)c1 | i | i | -12.6 | i | 8* | 0.79
CCCCN1CC(COCc2ccccc2)Oc2cccc(Oc3cc(C)c(C)c(C)c3)c2S1(=O)=O (stereo not drawn) | i | · | · | · | · | ·
CC1c2cccn2CCN1S(=O)(=O)c1ccccc1 (stereo not drawn) | i | · | · | · | · | ·
Cc1ccc(C)c(S(=O)(=O)C(C#N)c2nc3ccccc3nc2N2CCOCC2)c1 (stereo not drawn) | i | i | -5.6 | i | i | -1.23
CC(C)(C)C1(O)CC(C(F)(F)F)=NN1C(=O)Cc1ccc([N+](=O)[O-])cc1 (stereo not drawn) | i | 12* | -1.9 | i | i | -0.33
CC(C)(C)c1ccc(C(=O)OCC(=O)N2CCC(c3ccccc3)=N2)cc1 | i | · | · | · | · | ·
O=C(Nc1cccc(C(F)(F)F)c1)C12CC3CC(CC(C3)C1)C2 | i | i | 5.0* | i | i | 0.28
O=C(NNC(=S)NCc1ccccc1)c1ccc(Br)o1 | i | i | -2.1 | i | i | -0.69
Cc1cccc(N2CCN(C(=O)c3ccc4nccnc4c3)CC2C)c1 (stereo not drawn) | -9.52* | · | · | · | · | ·
COc1ccc(CNC(=O)c2ccc(N3CCC4(CC3)CC(c3ccc(Cl)cc3)=NO4)c(N)c2)cc1 | · | i | -12.1 | i | i | 0.34
CCCCCCCCCCC[N+](C)(C)CC/C=C1/c2ccccc2Sc2ccc(Cl)cc21 | i | 9* | -11.1 | i | i | -0.29
CC(=O)Nc1sc(N/N=C/c2ccc(C)cc2)nc1-c1ccc(C)cc1 | i | i | -3.1 | i | i | 0
OC1(c2ccc(F)cc2)CCN(Cc2cccnc2)CC1 | i | i | -5.7 | i | i | -1.34
COc1ccc(C(=O)N/N=C/c2ccc3cccc(OCc4ccccc4)c3n2)cc1 | i | i | -3.2 | i | i | 0.23
CCCCCCCCCCn1ccc(=N)cc1 | i | i | -24.4 | i | 9* | -3.12
O=C1Nc2cc(C(=O)NCCCN3CCCC3)ccc2S/C1=C\c1ccccc1 | i | i | -24.1 | i | i | -4.91*
CC(C)(Oc1ccc(Cl)cc1)C(=O)N/N=C/c1cn[nH]c1-c1ccccc1 | i | i | -6.5 | -7.18* | i | 0.57
Cc1ccc(CNC(=O)c2cn(C3CCCC3)c(=O)c3c2c2ccccc2n3C)o1 | · | i | -4.3 | -6.71* | i | 0.43
CC(C)CN1C(=S)SC(C)(C)C1n1oc(=O)n(-c2ccc(Cl)cc2)c1=O (stereo not drawn) | -10.6* | i | -9.6 | i | 15* | -1.77
COc1ccc(CCn2c(C)nc3c(c(=O)c4ccccc4n3C)c2=O)cc1 | i | i | -3.3 | i | i | -1.18
O=C(Cc1cccs1)Nc1nc(-c2ccc(F)c(F)c2)cs1 | i | i | -6.1 | i | i | 0.5
CCOC(=O)c1c(C)[nH]c(C)c1C(=O)CSc1nc2ccccc2c(=O)n1-c1ccc(Cl)cc1 | i | i | -8.7 | i | 6* | 0.05
Cc1nc(SC(C)C(=O)Nc2cccc(C(F)(F)F)c2)c2c(C)c(C(=O)O)sc2n1 (stereo not drawn) | i | i | -10.7 | i | i | -0.53
O=C(COc1ccccc1Cl)NNC(=O)c1ccc(-n2cncn2)c([N+](=O)[O-])c1 | i | · | · | · | · | ·
O=C(NCCCl)Nc1ccc(Cl)c([N+](=O)[O-])c1 | i | i | -14.8 | i | 10* | 1.34
COc1cc(C2NC(=S)NC(C)=C2C(=O)c2ccccc2)ccc1O (stereo not drawn) | i | i | -10.8 | i | i | -0.67
CCCCCC(=O)NC(NC(=S)NC1CCS(=O)(=O)C1)C(Cl)(Cl)Cl (stereo not drawn) | i | i | 5.6* | i | i | 0.19
O=C(NCc1ccc(Cl)cc1)c1n[nH]c([N+](=O)[O-])c1Cl | i | i | -10.7 | i | 6* | 0.29
Cc1ccc(Nc2cc(C)c3ccc(O)cc3n2)cc1C | i | i | -28.8 | i | i | -5.09*
